# Measurements: ChEMBL document CHEMBL5712897, “EZH2 inhibits autophagic cell death of aortic vascular smooth muscle cells to affect aortic dissection” (2018)
# Active and inactive are the calls of the source. The calls are words filed in the database; no cut-off is given here.
# Columns and labels:
# [1] = target: Histone-lysine N-methyltransferase EZH2 (Mus musculus) (UniProt Q61188); test: Inhibition of EZH2 in mouse MOVAS cells over-expressing AKT assessed as reduction in cell count at 5 uM by light microscopy; format: cell-based
# Method in brief: (§1)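 Mouse MOVAS VSMCs imaged by light microscopy after 48 h of the indicated treatments (scale bar 200 μm). Lentivirally modified cells were selected with puromycin 2 μg/ml after 48 h infection. Treatments were inhibitor 5 μM, DMSO vehicle, or PD98059 50 μM.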
# [2] = target: Histone-lysine N-methyltransferase EZH2 (Mus musculus) (UniProt Q61188); test: Inhibition of EZH2 in mouse MOVAS cells over-expressing AKT assessed as reduction in H3K27me2 level at 5 uM measured after 24 hrs by Western blot analysis; format: cell-based
# Method in brief: (§2)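 Total protein from MOVAS cells extracted in RIPA buffer. 20 μg per lane resolved by SDS-PAGE and transferred to PVDF. Blocked in 5% non-fat milk, primary antibody overnight at 4 °C, then peroxidase-conjugated secondary and chemiluminescence imaging. Normalized to GAPDH or β-actin loading control. n = 4; mean ± SD versus DMSO, two-tailed t-test.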
# [3] = target: Histone-lysine N-methyltransferase EZH2 (Mus musculus) (UniProt Q61188); test: Inhibition of EZH2 in mouse MOVAS cells assessed as increase in ERK1/2 phosphorylation at 5 uM measured after 6 hrs by Western blot analysis; format: cell-based; method in brief: as §2
# [4] = target: Histone-lysine N-methyltransferase EZH2 (Mus musculus) (UniProt Q61188); test: Inhibition of EZH2 in mouse MOVAS cells assessed as increase in ATG5 expression at 5 uM measured after 24 hrs by Western blot analysis; format: cell-based; method in brief: as §2
# MOVAS [5] = test: Cell cycle arrest in mouse MOVAS cells assessed as effect on G0/G1-phase cell population at 5 uM by flow cytometry; format: functional, cell-based
# Method in brief: (§3)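 MOVAS mouse aortic SMCs (about 2–5×10^6) harvested by trypsin, washed twice in PBS, fixed overnight at 4 °C in cold 70% ethanol, then stained 2 h in the dark with RNase A (0.3 mg) and propidium iodide (0.015 mg). Cell-cycle phase distribution read by flow cytometry. Data are mean ± SD, compared by two-tailed t-test.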
# [6] = target: Histone-lysine N-methyltransferase EZH2 (Mus musculus) (UniProt Q61188); test: Inhibition of EZH2 in mouse MOVAS cells assessed as reduction in H3K27me2 level at 5 uM measured after 24 hrs by Western blot analysis; format: cell-based; method in brief: as §2
# [7] = target: Histone-lysine N-methyltransferase EZH2 (Mus musculus) (UniProt Q61188); test: Inhibition of EZH2 in mouse MOVAS cells assessed as reduction in cell number at 5 uM measured at 24 hrs by cell counting method; format: cell-based
# Method in brief: (§4)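 MOVAS cells serum-starved 12 h in DMEM/high glucose, then 2×10^5 cells seeded in six-well plates in medium with 10% FBS. Trypsinized at 12, 24, 36 and 48 h and counted by a single blinded observer. Three replicate wells (n = 3); mean ± SD, two-tailed t-test.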
# [8] = target: Histone-lysine N-methyltransferase EZH2 (Mus musculus) (UniProt Q61188); test: Inhibition of EZH2 in mouse VSMC cells assessed as reduction in cell count at 5 uM for 24 hrs by light microscopic analysis; format: cell-based; conditions: MOVAS
# [9] = Induction of apoptosis in mouse MOVAS cells assessed as late apoptotic cells at 5 uM by flow cytometry; format: functional
# Method in brief: (§5)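 Trypsinized MOVAS cells stained with a PE Annexin V apoptosis detection kit and analysed by flow cytometry, which separated early and late apoptotic populations. Mean ± SD; two-tailed Student's t-test.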
# [10] = target: Histone-lysine N-methyltransferase EZH2 (Mus musculus) (UniProt Q61188); test: Inhibition of EZH2 in mouse MOVAS cells transfected with shATG5 assessed as reduction in cell count at 5 uM measured up to 48 hrs by cell counting method; format: cell-based; method in brief: as §4
# [11] = target: Histone-lysine N-methyltransferase EZH2 (Mus musculus) (UniProt Q61188); test: Inhibition of EZH2 in mouse MOVAS cells assessed as reduction in H3K27me3 level at 5 uM measured after 24 hrs by Western blot analysis; format: cell-based; method in brief: as §2
# [12] = target: Histone-lysine N-methyltransferase EZH2 (Mus musculus) (UniProt Q61188); test: Inhibition of EZH2 in mouse MOVAS cells assessed as reduction in cell count at 5 uM measured after 48 hrs in presence of MEK1 inhibitor PD98059 by cell counting method; format: cell-based; method in brief: as §4
# [13] = target: Histone-lysine N-methyltransferase EZH2 (Mus musculus) (UniProt Q61188); test: Inhibition of EZH2 in mouse MOVAS cells over-expressing AKT assessed as reduction in cell count at 5 uM by cell counting method; format: cell-based; method in brief: as §4
# [14] = target: Histone-lysine N-methyltransferase EZH2 (Mus musculus) (UniProt Q61188); test: Inhibition of EZH2 in mouse MOVAS cells assessed as reduction in cell count at 5 uM measured after 48 hrs in presence of MEK1 inhibitor PD98059 by light microscopy; format: cell-based; method in brief: as §1
# MOVAS [15] = test: Cell cycle arrest in mouse MOVAS cells assessed as effect on S-phase cell population at 5 uM by flow cytometry; format: functional, cell-based; method in brief: as §3
# [16] = target: Histone-lysine N-methyltransferase EZH2 (Mus musculus) (UniProt Q61188); test: Inhibition of EZH2 in mouse MOVAS cells transfected with shATG7 assessed as increase in LC3-II expression at 5 uM by Western blot analysis; format: cell-based; method in brief: as §2
# [17] = target: Histone-lysine N-methyltransferase EZH2 (Mus musculus) (UniProt Q61188); test: Inhibition of EZH2 in mouse MOVAS cells transfected with shATG7 assessed as reduction in cell count at 5 uM measured after 48 hrs by light microscopy; format: cell-based; method in brief: as §1
# [18] = target: Histone-lysine N-methyltransferase EZH2 (Mus musculus) (UniProt Q61188); test: Inhibition of EZH2 in mouse MOVAS cells assessed as elevation of LC3-II expression at 5 uM in presence of chloroquine and rapamycin by Western blot analysis; format: cell-based; method in brief: as §2
# [19] = target: Histone-lysine N-methyltransferase EZH2 (Mus musculus) (UniProt Q61188); test: Inhibition of EZH2 in mouse MOVAS cells assessed as increase in ATG7 expression at 5 uM measured after 24 hrs by Western blot analysis; format: cell-based; method in brief: as §2
# [20] = target: Histone-lysine N-methyltransferase EZH2 (Mus musculus) (UniProt Q61188); test: Inhibition of EZH2 in mouse MOVAS cells assessed as cell injury at 5 uM measured after 48 hrs by LDH release assay; format: cell-based
# Method in brief: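 Mouse MOVAS VSMCs exposed to inhibitor for 48 h. Cell injury quantified as percentage of injured cells from released LDH using a cytotoxicity LDH kit. n = 6; mean ± SD versus DMSO, two-tailed t-test.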
# [21] = Induction of apoptosis in mouse MOVAS cells assessed as early apoptotic cells at 5 uM by flow cytometry; format: functional; method in brief: as §5
# [22] = target: Histone-lysine N-methyltransferase EZH2 (Mus musculus) (UniProt Q61188); test: Inhibition of EZH2 in mouse MOVAS cells assessed as increase in ERK1/2 phosphorylation at 5 uM measured after 6 hrs in presence of MEK1 inhibitor PD98059 by Western blot analysis; format: cell-based; method in brief: as §2
# [23] = target: Histone-lysine N-methyltransferase EZH2 (Mus musculus) (UniProt Q61188); test: Inhibition of EZH2 in mouse MOVAS cells assessed as effect on mTOR phosphorylation at 5 uM measured after 24 hrs by Western blot analysis; format: cell-based; method in brief: as §2
# [24] = target: Histone-lysine N-methyltransferase EZH2 (Mus musculus) (UniProt Q61188); test: Inhibition of EZH2 in mouse MOVAS cells assessed as elevation of LC3-II expression at 5 uM by Western blot analysis; format: cell-based; method in brief: as §2
# [25] = target: Histone-lysine N-methyltransferase EZH2 (Mus musculus) (UniProt Q61188); test: Inhibition of EZH2 in mouse MOVAS cells assessed as elevation of LC3-II expression at 5 uM in presence of chloroquine by Western blot analysis; format: cell-based; method in brief: as §2
# [26] = target: Histone-lysine N-methyltransferase EZH2 (Mus musculus) (UniProt Q61188); test: Inhibition of EZH2 in mouse MOVAS cells over-expressing AKT assessed as increase in LC3-II expression at 5 uM measured after 24 hrs by Western blot analysis; format: cell-based; method in brief: as §2
# [27] = target: Histone-lysine N-methyltransferase EZH2 (Mus musculus) (UniProt Q61188); test: Inhibition of EZH2 in mouse MOVAS cells transfected with shATG5 assessed as reduction in cell count at 5 uM measured after 48 hrs by light microscopy; format: cell-based; method in brief: as §1
# [28] = target: Histone-lysine N-methyltransferase EZH2 (Mus musculus) (UniProt Q61188); test: Inhibition of EZH2 in mouse MOVAS cells transfected with shATG7 assessed as reduction in cell count at 5 uM measured up to 48 hrs by cell counting method; format: cell-based; method in brief: as §4
# [29] = target: Histone-lysine N-methyltransferase EZH2 (Mus musculus) (UniProt Q61188); test: Inhibition of EZH2 in mouse MOVAS cells assessed as reduction in AKT phosphorylation at 5 uM measured after 24 hrs by Western blot analysis; format: cell-based; method in brief: as §2
# [30] = target: Histone-lysine N-methyltransferase EZH2 (Mus musculus) (UniProt Q61188); test: Inhibition of EZH2 in mouse MOVAS cells transfected with shATG5 assessed as increase in LC3-II expression at 5 uM by Western blot analysis; format: cell-based; method in brief: as §2
# [31] = target: Histone-lysine N-methyltransferase EZH2 (Mus musculus) (UniProt Q61188); test: Inhibition of EZH2 in mouse MOVAS cells assessed as appearance of double-membraned vacuole containing fragments of cytoplasmic component in presence of rapamycin by transmission electron microscopy; format: cell-based
# Method in brief: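 MOVAS cells treated with inhibitor or lentivirus, with rapamycin at 150 nM. Fixed in cold 2.5% glutaraldehyde for 30 min, then further fixed overnight at 4 °C, dehydrated in ethanol and acetone, and embedded in epoxy resin. 60-nm sections stained with uranyl acetate and lead citrate and imaged by TEM for double-membraned autophagic vacuoles.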
# MOVAS [32] = test: Cell cycle arrest in mouse MOVAS cells assessed as effect on G2/M-phase cell population at 5 uM by flow cytometry; format: functional, cell-based; method in brief: as §3
# [33] = target: Histone-lysine N-methyltransferase EZH2 (Mus musculus) (UniProt Q61188); test: Inhibition of EZH2 in mouse MOVAS cells assessed as effect on AMPKalpha phosphorylation at 5 uM measured after 24 hrs by Western blot analysis; format: cell-based; method in brief: as §2
# [34] = target: Histone-lysine N-methyltransferase EZH2 (Mus musculus) (UniProt Q61188); test: Inhibition of EZH2 in mouse MOVAS cells over-expressing AKT assessed as reduction in H3K27me3 level at 5 uM measured after 24 hrs by Western blot analysis; format: cell-based; method in brief: as §2
# [35] = target: Histone-lysine N-methyltransferase EZH2 (Mus musculus) (UniProt Q61188); test: Inhibition of EZH2 in mouse MOVAS cells assessed as effect on S6 phosphorylation at 5 uM measured after 24 hrs by Western blot analysis; format: cell-based; method in brief: as §2
# [36] = target: Histone-lysine N-methyltransferase EZH2 (Mus musculus) (UniProt Q61188); test: Inhibition of EZH2 in mouse MOVAS cells assessed as increase in LC3-II accumulation at 5 uM measured after 24 hrs in presence of MEK1 inhibitor PD98059 by Western blot analysis; format: cell-based; method in brief: as §2
# MOVAS [37] = test: Cell cycle arrest in mouse MOVAS cells assessed as effect on G0/G1-phase cell population by flow cytometry; format: functional, cell-based; method in brief: as §3
# [38] = Induction of apoptosis in mouse MOVAS cells assessed as early apoptotic cells by flow cytometry; format: functional; method in brief: as §5
# MOVAS [39] = test: Cell cycle arrest in mouse MOVAS cells assessed as effect on S-phase cell population by flow cytometry; format: functional, cell-based; method in brief: as §3
# [40] = Induction of apoptosis in mouse MOVAS cells assessed as late apoptotic cells by flow cytometry; format: functional; method in brief: as §5
# MOVAS [41] = test: Cell cycle arrest in mouse MOVAS cells assessed as effect on G2/M-phase cell population by flow cytometry; format: functional, cell-based; method in brief: as §3
# Histone-lysine N-methyltransferase EZH2 (Mus musculus), sequence (Q61188 whole entry): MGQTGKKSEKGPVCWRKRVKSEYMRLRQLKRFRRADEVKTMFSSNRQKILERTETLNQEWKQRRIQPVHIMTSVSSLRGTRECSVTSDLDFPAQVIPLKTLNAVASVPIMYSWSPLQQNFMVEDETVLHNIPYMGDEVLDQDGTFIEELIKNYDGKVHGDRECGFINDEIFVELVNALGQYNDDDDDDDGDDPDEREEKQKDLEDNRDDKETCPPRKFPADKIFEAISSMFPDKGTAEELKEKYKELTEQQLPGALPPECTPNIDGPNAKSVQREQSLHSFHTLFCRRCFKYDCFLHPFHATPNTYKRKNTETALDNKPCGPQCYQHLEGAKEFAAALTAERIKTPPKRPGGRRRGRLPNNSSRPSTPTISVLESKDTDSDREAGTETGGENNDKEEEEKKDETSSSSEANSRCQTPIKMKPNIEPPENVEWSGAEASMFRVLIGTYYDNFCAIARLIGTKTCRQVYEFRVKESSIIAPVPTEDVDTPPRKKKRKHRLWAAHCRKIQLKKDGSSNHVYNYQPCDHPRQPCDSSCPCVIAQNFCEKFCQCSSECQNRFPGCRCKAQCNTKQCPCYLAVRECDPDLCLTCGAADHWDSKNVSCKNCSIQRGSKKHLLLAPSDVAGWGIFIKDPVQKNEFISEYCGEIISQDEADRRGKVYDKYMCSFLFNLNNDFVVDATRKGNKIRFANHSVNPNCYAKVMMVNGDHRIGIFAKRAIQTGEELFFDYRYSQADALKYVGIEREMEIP
smiles,measurement,setting,value
CCCc1cc(C)[nH]c(=O)c1CNC(=O)c1cc(-c2ccc(N3CCN(C(C)C)CC3)nc2)cc2c1cnn2C(C)C,inhibition,[1],Active
same,inhibition,[2],Active
same,inhibition,[3],Active
same,inhibition,[4],Active
same,Activity,MOVAS [5],inactive
same,inhibition,[6],Active
same,inhibition,[7],Active
same,inhibition,[8],Active
same,Activity,[9],6.11%
same,inhibition,[10],inactive
same,inhibition,[11],Active
same,inhibition,[12],inactive
same,inhibition,[13],Active
same,inhibition,[14],inactive
same,Activity,MOVAS [15],inactive
same,inhibition,[16],inactive
same,inhibition,[17],inactive
same,inhibition,[18],Active
same,inhibition,[19],Active
same,inhibition,[20],Active
same,Activity,[21],8.67%
same,inhibition,[22],inactive
same,inhibition,[23],inactive
same,inhibition,[24],Active
same,inhibition,[25],Active
same,inhibition,[26],Active
same,inhibition,[27],inactive
same,inhibition,[28],inactive
same,inhibition,[29],Active
same,inhibition,[30],inactive
same,inhibition,[31],Active
same,Activity,MOVAS [32],inactive
same,inhibition,[33],inactive
same,inhibition,[34],Active
same,inhibition,[35],inactive
same,inhibition,[36],inactive
C[S+](C)[O-] [DIMETHYL SULFOXIDE],Activity,MOVAS [37],inactive
same,Activity,[38],9.76%
same,Activity,MOVAS [39],inactive
same,Activity,[40],5.96%
same,Activity,MOVAS [41],inactive
